Columns and labels:
Assay type in all cases: functional
[1] = test system: Bacillus subtilis; assay: Antibacterial activity against penicillin-susceptible Bacillus subtilis ATCC 9372 assessed as bacterial growth inhibition incubated for 24 hrs by CLSI protocol based broth microdilution method
[2] = test system: Bacillus pumilus; assay: Antibacterial activity against penicillin-susceptible Bacillus pumilus CMCC 63202 assessed as bacterial growth inhibition by broth dilution method; conditions: time 24 hrs
Outline: (§1)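 Broth microdilution in Mueller Hinton broth. A 0.5 McFarland suspension was diluted tenfold, giving an inoculum of 1.5 × 10⁷ cfu/mL. This was added to 2-fold serial compound dilutions from […]. Plates were incubated aerobically at 37 °C for 24 h. MIC was the lowest concentration with no visible turbidity.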

[3] = test system: Staphylococcus aureus; assay: Antibacterial activity against erythromycin-susceptible Staphylococcus aureus ATCC 25923 assessed as bacterial growth inhibition incubated for 24 hrs by CLSI protocol based broth microdilution method
[4] = test system: Streptococcus pyogenes; assay: Antibacterial activity against erythromycin-susceptible Streptococcus pyogenes clinical isolate 1 assessed as bacterial growth inhibition incubated for 24 hrs by CLSI protocol based broth microdilution method
[5] = test system: Pseudomonas aeruginosa; assay: Antibacterial activity against penicillin-susceptible Pseudomonas aeruginosa ATCC27853 assessed as bacterial growth inhibition incubated for 24 hrs by CLSI protocol based broth microdilution method
[6] = test system: Escherichia coli; assay: Antibacterial activity against penicillin-susceptible Escherichia coli ATCC 25922 assessed as inhibition of bacterial growth measured by broth microdilution method; conditions: time 24 hrs; outline: as §1
[7] = test system: Staphylococcus aureus; assay: Antibacterial activity against methicillin-resistant Staphylococcus aureus ATCC 43300 assessed as inhibition of bacterial growth by broth microdilution method; conditions: time 24 hrs
Outline: (§2)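 Broth microdilution MIC. A 0.5 McFarland suspension was diluted 10-fold and added at 1.5 × 10⁷ cfu/mL to 2-fold dilutions (0.125–64) in Mueller Hinton broth. Incubated aerobically 24 h at 37 °C. MIC was the lowest concentration with no visible turbidity.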

[8] = test system: Staphylococcus aureus; assay: Antibacterial activity against Staphylococcus aureus assessed as inhibition of bacterial growth measured by broth microdilution method; conditions: time 24 hrs; outline: as §1
[9] = test system: Staphylococcus epidermidis; assay: Antibacterial activity against penicillin-resistant Staphylococcus epidermidis assessed as inhibition of bacterial growth measured by broth microdilution method; conditions: time 24 hrs
[10] = test system: Streptococcus pyogenes; assay: Antibacterial activity against erythromycin-resistant Streptococcus pyogenes 2 assessed as bacterial growth inhibition incubated for 24 hrs by CLSI protocol based broth microdilution method
[11] = test system: Staphylococcus aureus; assay: Antibacterial activity against penicillin-resistant Staphylococcus aureus assessed as inhibition of bacterial growth measured by broth microdilution method; conditions: time 24 hrs; outline: as §2

| SMILES | MIC [1] | MIC [2] | MIC [3] | MIC [4] | MIC [5] | MIC [6] | MIC [7] | MIC [8] | MIC [9] | MIC [10] | MIC [11] |
| --- | --- | --- | --- | --- | --- | --- | --- | --- | --- | --- | --- |
| COc1ccc(Nc2c3ccccc3[n+](C)c3ccccc23)c(OC)c1.[Cl-] | > 64 µg/mL | > 64 µg/mL | > 64 µg/mL | > 64 µg/mL | > 64 µg/mL | > 64 µg/mL | > 64 µg/mL | > 64 µg/mL | > 64 µg/mL | > 64 µg/mL |  |
| COc1ccc(-c2c3ccccc3[n+](C)c3ccccc23)cc1.[I-] | 8 µg/mL | 16 µg/mL | 4 µg/mL | 8 µg/mL | > 64 µg/mL | > 64 µg/mL | > 64 µg/mL | 8 µg/mL | > 64 µg/mL | 16 µg/mL | > 64 µg/mL |
| C[n+]1c2ccccc2c(Nc2ncccn2)c2ccccc21.[Cl-] | > 64 µg/mL | > 64 µg/mL | > 64 µg/mL | > 64 µg/mL | > 64 µg/mL | > 64 µg/mL | > 64 µg/mL | > 64 µg/mL | > 64 µg/mL | > 64 µg/mL |  |
| C[n+]1c2ccccc2c(C#Cc2ccccc2)c2ccccc21.[I-] | 2 µg/mL | 8 µg/mL | 2 µg/mL | 4 µg/mL | > 64 µg/mL | > 64 µg/mL | 2 µg/mL | 2 µg/mL | 4 µg/mL | 8 µg/mL | 4 µg/mL |
| CCc1ccc(-c2c3ccccc3[n+](C)c3ccccc23)cc1.[I-] | 2 µg/mL | 4 µg/mL | 0.25 µg/mL | 2 µg/mL | > 64 µg/mL | > 64 µg/mL | 16 µg/mL | 1 µg/mL | 32 µg/mL | 4 µg/mL | 64 µg/mL |
| C[n+]1c2ccccc2c(-c2ccc(OC(F)(F)F)cc2)c2ccccc21.[I-] | 4 µg/mL | 8 µg/mL | 0.5 µg/mL | 1 µg/mL | > 64 µg/mL | > 64 µg/mL | 2 µg/mL | 2 µg/mL | 32 µg/mL | 4 µg/mL | 64 µg/mL |
| CCCCCNc1c2ccccc2[n+](C)c2ccccc12.[Cl-] | 64 µg/mL | > 64 µg/mL | > 64 µg/mL | 16 µg/mL | > 64 µg/mL | > 64 µg/mL | > 64 µg/mL | > 64 µg/mL | 64 µg/mL | 32 µg/mL | 64 µg/mL |
| C[n+]1c2ccccc2c(Nc2ccccc2C(F)(F)F)c2ccccc21.[Cl-] | > 64 µg/mL | > 64 µg/mL | > 64 µg/mL | > 64 µg/mL | > 64 µg/mL | > 64 µg/mL | > 64 µg/mL | > 64 µg/mL | > 64 µg/mL | > 64 µg/mL |  |
| CCCNc1c2ccccc2[n+](C)c2ccccc12.[Cl-] | > 64 µg/mL | > 64 µg/mL | > 64 µg/mL | 32 µg/mL | > 64 µg/mL | > 64 µg/mL | > 64 µg/mL | > 64 µg/mL | 64 µg/mL | 64 µg/mL |  |
| C[n+]1c2ccccc2c(NC2CCCCC2)c2ccccc21.[Cl-] | 32 µg/mL | > 64 µg/mL | > 64 µg/mL | > 64 µg/mL | > 64 µg/mL | > 64 µg/mL | > 64 µg/mL | > 64 µg/mL | > 64 µg/mL | 64 µg/mL |  |
| C[n+]1c2ccccc2c(-c2ccc(C=O)cc2)c2ccccc21.[I-] | > 64 µg/mL | > 64 µg/mL | 64 µg/mL | 64 µg/mL | > 64 µg/mL | > 64 µg/mL | > 64 µg/mL | > 64 µg/mL | > 64 µg/mL | > 64 µg/mL |  |
| C[n+]1c2ccccc2c(NC2CC2)c2ccccc21.[Cl-] | > 64 µg/mL | > 64 µg/mL | > 64 µg/mL | > 64 µg/mL | > 64 µg/mL | > 64 µg/mL | > 64 µg/mL | > 64 µg/mL | > 64 µg/mL | 64 µg/mL |  |
| COc1ccccc1Nc1c2ccccc2[n+](C)c2ccccc12.[Cl-] | > 64 µg/mL | > 64 µg/mL | > 64 µg/mL | > 64 µg/mL | > 64 µg/mL | > 64 µg/mL | > 64 µg/mL | > 64 µg/mL | > 64 µg/mL | > 64 µg/mL |  |
| C[n+]1c2ccccc2c(Nc2ccc(Cl)cc2Cl)c2ccccc21.[Cl-] | > 64 µg/mL | > 64 µg/mL | > 64 µg/mL | > 64 µg/mL | > 64 µg/mL | > 64 µg/mL | > 64 µg/mL | > 64 µg/mL | > 64 µg/mL | > 64 µg/mL |  |
| CCNc1c2ccccc2[n+](C)c2ccccc12.[Cl-] | 64 µg/mL | > 64 µg/mL | > 64 µg/mL | 64 µg/mL | > 64 µg/mL | > 64 µg/mL | > 64 µg/mL | > 64 µg/mL | > 64 µg/mL | 64 µg/mL |  |
| C[n+]1c2ccccc2c(Nc2ccccc2-c2ccccc2)c2ccccc21.[Cl-] | > 64 µg/mL | > 64 µg/mL | > 64 µg/mL | > 64 µg/mL | > 64 µg/mL | > 64 µg/mL | > 64 µg/mL | > 64 µg/mL | > 64 µg/mL | > 64 µg/mL |  |
| CCc1ccccc1Nc1c2ccccc2[n+](C)c2ccccc12.[Cl-] | > 64 µg/mL | > 64 µg/mL | > 64 µg/mL | > 64 µg/mL | > 64 µg/mL | > 64 µg/mL | > 64 µg/mL | > 64 µg/mL | > 64 µg/mL | > 64 µg/mL |  |
| C[n+]1c2ccccc2c(Nc2ccccn2)c2ccccc21.[Cl-] | 64 µg/mL | > 64 µg/mL | > 64 µg/mL | > 64 µg/mL | > 64 µg/mL | > 64 µg/mL | > 64 µg/mL | > 64 µg/mL | > 64 µg/mL | > 64 µg/mL |  |
| C[n+]1c2ccccc2c(Nc2ccccc2)c2ccccc21.[Cl-] | > 64 µg/mL | > 64 µg/mL | > 64 µg/mL | > 64 µg/mL | > 64 µg/mL | > 64 µg/mL | > 64 µg/mL | > 64 µg/mL | > 64 µg/mL | > 64 µg/mL |  |
| C[n+]1c2ccccc2c(Nc2ccc(F)cc2F)c2ccccc21.[Cl-] | > 64 µg/mL | > 64 µg/mL | > 64 µg/mL | > 64 µg/mL | > 64 µg/mL | > 64 µg/mL | > 64 µg/mL | > 64 µg/mL | > 64 µg/mL | > 64 µg/mL |  |
| Cc1ccc(Nc2c3ccccc3[n+](C)c3ccccc23)c(C)c1.[Cl-] | > 64 µg/mL | > 64 µg/mL | > 64 µg/mL | > 64 µg/mL | > 64 µg/mL | > 64 µg/mL | > 64 µg/mL | > 64 µg/mL | > 64 µg/mL | > 64 µg/mL |  |
| CC(C)Nc1c2ccccc2[n+](C)c2ccccc12.[Cl-] | > 64 µg/mL | > 64 µg/mL | > 64 µg/mL | > 64 µg/mL | > 64 µg/mL | > 64 µg/mL | > 64 µg/mL | > 64 µg/mL | > 64 µg/mL | > 64 µg/mL |  |
| C[n+]1c2ccccc2c(Nc2nccs2)c2ccccc21.[Cl-] | > 64 µg/mL | > 64 µg/mL | > 64 µg/mL | > 64 µg/mL | > 64 µg/mL | > 64 µg/mL | > 64 µg/mL | > 64 µg/mL | > 64 µg/mL | > 64 µg/mL |  |
| O=C(O)c1cn(C2CC2)c2cc(N3CCNCC3)c(F)cc2c1=O [CIPROFLOXACIN] |  |  |  |  |  |  |  |  | > 64 µg/mL |  | > 64 µg/mL |
